Shown are actives, neighbours in structure and some others; about 2.2% of the full set was active somewhere.
G6PDH CS = counter-screen for G6PDH assay hits: L. mesenteroides G6PDH inhibition; Purified L. mesenteroides G6PDH, diaphorase/resazurin coupled fluorescence, 45 min; inhibition, % at 5 µM; 0.12% of 200,000 active; in the data active means inhibition above about 50%
PMI act hi M6P = increases human PMI activity with near-saturating mannose 6-phosphate. P34949. activation factor at 20 µM. AID 1216. 0.34% of 190,000 active. coupled PMI enzyme assay, resazurin fluorescence, 20 min; stronger effect = higher value; 1 = untreated enzyme, 0 = substrate-free blank;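 active means activation factor of 2 or more at 20 µM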
Target sequence (P34949 whole entry, looked up): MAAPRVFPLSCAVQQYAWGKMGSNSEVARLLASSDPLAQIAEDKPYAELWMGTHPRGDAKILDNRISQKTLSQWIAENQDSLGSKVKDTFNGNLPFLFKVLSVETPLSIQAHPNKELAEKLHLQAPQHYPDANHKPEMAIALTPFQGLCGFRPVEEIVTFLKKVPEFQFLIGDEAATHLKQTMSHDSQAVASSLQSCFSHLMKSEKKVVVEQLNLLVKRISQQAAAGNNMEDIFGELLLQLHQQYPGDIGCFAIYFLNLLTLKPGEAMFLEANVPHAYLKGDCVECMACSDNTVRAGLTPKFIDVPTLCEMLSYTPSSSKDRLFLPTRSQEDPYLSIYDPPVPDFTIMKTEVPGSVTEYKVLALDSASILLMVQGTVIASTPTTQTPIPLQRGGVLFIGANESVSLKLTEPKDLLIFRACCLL
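assay system = human phosphomannose isomerase with PGI, G6PDH, diaphorase coupling enzymes | quantity = 15 ng/mL PMI | incubation = enzyme reaction with compound 20 min at room temperature | medium = HEPES pH 7.4 buffer with MgCl2 and Tween-20 | compound dosing = one concentration, 20 µM, in 1% DMSO | measured by = Diaphorase-driven resazurin-to-resorufin fluorescence, excitation 544, emission 590 nm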
Diaph inh CS = diaphorase inhibition or chemical oxidation counter-screen; diaphorase resazurin-to-resorufin fluorescence, NADH, 16 min; bacterial (C. kluyveri) enzyme, not human; 0.69% of 190,000 active; inhibition, % at 20 µM; AID 1217;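 active means primary screen inhibition at 20 µM above a set limit, cut at about 50% in these data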;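 further: plate controls were DMSO with full reaction for no effect and wells lacking NADH for full effect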
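Detection: fluorescence of resorufin formed from resazurin, Ex 544/Em 590 nm; test system: Clostridium kluyveri diaphorase enzyme; amount: 0.14 U/mL diaphorase, enzyme working solution; times: 16-min room-temperature incubation before reading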
ROMK primary = modulates human ROMK potassium channel activity; Tet-inducible ROMK, thallium flux fluorescence; actives lie on both sides; 2% of 130,000 active; P48048; B-score at 10 µM;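 active means signal ratio slope over the read window, or its plate-corrected B-score, at least 3 SD from the plate mean, either direction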;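 further: B-score of the F/F0 ratio slope over 7 to 12 s after thallium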
PMI act = increases human mannose-6-phosphate isomerase activity. purified human PMI, coupled resazurin fluorescence, 20 min; stronger effect = higher value; 1 = vehicle control, 0 substrate-free wells. activation factor at 20 µM. 0.005% of 190,000 active;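 active means activation factor of 2 or more at 20 µM, relative to plate controls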
Diaph act CS = activates diaphorase or chemically reduces, flagging diaphorase assay artifacts | 0.005% of 190,000 active | activation factor at 20 µM | Diaphorase/resazurin coupled assay, resorufin fluorescence, 16 min; stronger effect = higher value; 1 = vehicle wells, 0 = NADH-free wells;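 active means diaphorase activity raised at least twofold by the compound at 20 µM; inactive means activation factor below 2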
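Measured by – red resorufin fluorescence at 544/590 nm excitation/emission · Test system – Clostridium kluyveri diaphorase, purified enzyme · Incubation – reaction time 16 min, room temperature · Buffer or medium – 50 mM HEPES pH 7.4 with 4.542 mM MgCl2, 0.005% Tween 20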
ROMK hit retest = human ROMK channel modulation, retest confirmation | shares compounds with ROMK primary | ROMK thallium flux, fluorescence ratio; stronger effect = lower value | normalized thallium flux (F/F0 slope) at 10 µM | 54% of 3,000 active;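 active means Flux at 10 µM at least 3 SD below or above vehicle control mean in one or both replicates; inconclusive means no clear call, values can overlap the other calls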
An asterisk follows results filed as active; ? = inconclusive; · = no result shown.

SMILES	G6PDH CS	PMI act hi M6P	Diaph inh CS	ROMK primary	PMI act	Diaph act CS	ROMK hit retest
N#Cc1ccc(/C=C/C(=O)c2cccnc2)cc1	2	1	5	-3.3*	1.1	0.9	0.045*
CCCNC(=O)c1ccccc1NC(=O)c1ccccc1SC	7	1	40	0.062	1	0.6	·
NN=C1c2cc([N+](=O)[O-])ccc2-c2ccc([N+](=O)[O-])cc21	9	1.1	-20	0.4	1.1	1.2	·
Cc1ccc(OCC(O)CN2CCN(CC(O)COC(C)C)CC2)c(C(C)(C)C)c1 (centres undefined)	10	1	4	-3.7*	1	1	0.062*
O=C(Nc1ccccc1N1CCOCC1)c1cc2c(s1)CCCCC2	-2	0.9	18	·	0.9	0.8	·
Cc1ccccc1Cn1cc(C)c(=O)[nH]c1=O	16	0.9	8	2.1*	0.9	0.9	0.073
CN(C(=O)CSc1nnnn1-c1ccc(O)cc1)C1CCS(=O)(=O)C1 (centres undefined)	-6	1	1	-0.85	1	1	·
CC(C)c1[nH]nc2c1C(c1cccs1)C(C#N)=C(N)O2 (centres undefined)	4	0.9	12	-5.7*	0.9	0.9	0.058*
Cc1ccc(N2CSC3=C(C#N)C(c4cccs4)CC(=O)N3C2)cc1 (centres undefined)	22	1.7	46	·	1.3	0.5	·
COc1cc(NC(=S)Nc2ccc(N(C)C(C)=O)cc2)cc(OC)c1	4	0.7	10	0.87	0.9	0.9	·
CCCn1c(N)c(C(=O)COc2ccc(Br)cc2F)c(=O)n(C)c1=O	4	1.1	-6	1.2	1.2	1.1	·
COc1ccccc1CNC(=O)COC(=O)CCC(=O)c1cccs1	10	0.9	14	0.33	0.9	0.9	·
CCNc1nc(-c2ccc(OC(F)F)cc2)c(C)s1	-3	1	18	-4.5*	0.8	0.8	0.062*
CC(=O)Nc1ccc(NC2=C(Cl)C(=O)c3ccccc3C2=O)cc1	44	0.4	12	0.74	1	0.9	·
CCOCc1nnc(NC(=O)c2c(OC)cccc2OC)s1	16	1	5	3.3*	0.9	1	?
O=C(/C(=C(\O)c1ccccc1)c1ncc[nH]1)c1ccccc1	1	1.1	-4	1.4	1.1	1	·
O=C(N/N=C/c1c(O)n(-c2ccccc2Cl)c(=O)c2ccccc12)C1COc2ccccc2O1 (centres undefined)	-18	1.1	32	·	1	0.7	·
CN1CCN(c2ccccc2NC(=O)c2ccc(-c3cccc([N+](=O)[O-])c3)o2)CC1	-21	0.9	9	-2.4*	0.8	0.9	0.059*
N#C/C(=C\c1cn(-c2ccccc2)nc1-c1cc2ccccc2o1)c1nc2ccccc2[nH]1	-4	1.2	6	-3.5*	1.3	0.9	0.048*
Cc1cnc(NC(=O)c2cc3c(C)nn(Cc4ccccc4Cl)c3s2)s1	-18	1	7	·	0.9	0.9	·
CC1(C)Cc2c(C#N)c(NCc3ccco3)nc(-c3ccco3)c2CO1	2	1.1	20	0.0053	0.9	0.8	·
Cc1ccccc1OCC(O)Cn1c(=N)n(Cc2ccccc2)c2ccccc21 (centres undefined)	·	·	·	-4.6*	·	·	0.05*
Cc1c(NC(=O)CSc2ccccc2F)c(=O)n(-c2ccccc2)n1C	1	1	50*	-2.2*	0.1	0.5	0.081
Cc1ccc2cc(CN(Cc3ccccc3)Cc3nnnn3C3CCCC3)c(=O)[nH]c2c1	-28	0.9	17	-3*	0.9	0.8	0.061*
COc1cccc(NC(=O)c2cccc(C)c2[N+](=O)[O-])c1	1	1	4	4.3*	1	1	0.082
SMILES	G6PDH CS	PMI act hi M6P	Diaph inh CS	ROMK primary	PMI act	Diaph act CS	ROMK hit retest
CCCC(=O)Nc1nc(C)c(-c2csc(Nc3ccccc3C)n2)s1	9	0.6	15	-15*	0.7	0.8	?
O=[N+]([O-])c1ccc(N2CCOCC2)cn1	14	0.8	15	0.57	0.9	0.8	·
Cc1ccc(-c2ccc(=O)n(CCC(=O)NCCN3CCCCC3C)n2)cc1 (centres undefined)	-9	1	8	·	0.9	0.9	·
CN(C)CCNS(=O)(=O)c1ccc(N2CCN(c3ccc(F)cc3)CC2)c([N+](=O)[O-])c1	12	0.9	18	-4*	0.8	0.8	0.064*
O=C1CC(c2cccc(Br)c2)C2=C(COC2=O)N1 (centres undefined)	-5	1	1	-0.17	1	1	·
C/C(=N\N=C(N)N)c1cccc([N+](=O)[O-])c1	0	1.1	2	·	1	1	·
COc1ccc(CCN2C(=O)CCC2(C)C(=O)NC2CCCC2)cc1OC (centres undefined)	11	1	2	-0.4	0.9	1	·
CCCCCCN1C=CC=C/C1=C/C=C(C#N)C#N	16	0.9	9	-6.9*	0.9	0.9	0.046*
CC(C(=O)NC(=O)NC1CCCCC1)N1CCN(C(c2ccccc2)c2ccccc2)CC1 (centres undefined)	3	0.8	32	-3.3*	0.8	0.7	0.057*
Cc1ccc(S(=O)(=O)CCNC(=O)Cc2ccc(Cl)cc2)cc1	3	1	2	-0.67	1	1	·
COC(=O)[C@H](CCSC)NC(=O)Nc1ccc(C(C)C)cc1	0	1	14	-0.39	1	0.9	·
O=C1/C(=C/c2ccc(O)c(O)c2)SC(=S)N1Nc1ccccc1	4	0.8	56*	-2*	0.5	0.4	0.058*
COc1ccccc1-c1cc(C(=O)Nc2cccnc2)no1	4	0.9	16	5.1*	0.9	0.8	0.081
COc1ccc(C/C(O)=C(\C#N)c2nc3ccccc3s2)cc1	-3	1	21	-3.1*	0.9	0.8	0.06*
COc1cccc(NC(=O)CN(C)C(C)C(=O)Nc2ccc(S(=O)(=O)N3CCCC3)cc2)c1 (centres undefined)	-1	1.1	-3	0.032	1.1	1	·
N#CCN1CCN(CC(=O)c2ccc(Br)cc2)CC1	·	·	·	-0.52	·	·	·
CCOC(=O)COc1ccc2c(C#N)c3ccccn3c2c1	44	0.3	49	-0.26	0.6	0.5	·
Cc1ccc([N+](=O)[O-])c(OCCn2cnc3ccccc32)c1	10	0.9	17	-3*	0.9	0.8	?
O=C1NC2(CCCCC2)NN1c1ccccc1	7	1	20	-0.35	0.9	0.8	·

Compound activity deposited in PubChem BioAssay by several laboratories.
